CHRM5 PAM: potentiates acetylcholine response at human M5 receptor; CHO-K1 hM5, Fluo-8 calcium, ACh EC20 PAM; 0% = ACh EC20, 100% = ACh EC100; activation, % at 3 µM; P08912; 360,000 compounds, 0.3% hits;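 active means activation above the run cutoff, the mean activation of all test compounds plus 3 SD, cut at about 18% in these data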
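Measured by: Fluo-8 calcium fluorescence; material: human M5 receptor in CHO-K1 cells; schedule: Post-acetylcholine fluorescence recording 140 s; benchmarks: low control EC20 acetylcholine (0%), high control EC100 acetylcholine (100%); read-out: Max/basal fluorescence ratio as % of EC20–EC100 ACh window; compound: single dose, 3 µM nominal final test concentration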
CHRM4 antagonist: antagonists of human muscarinic M4 receptor (CHRM4) | CHO-hM4 cells, ACh EC80, Fluo-8 calcium fluorescence | inhibition, % at 3 µM | 360,000 compounds, 0.73% hits | AID 624125;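 active means inhibition above its plate's cutoff, the mean inhibition of sample wells plus 3 SD, cut at about 27% in these data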;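 further: 0% = acetylcholine EC80 with DMSO and 100% = DMSO without agonist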
Target sequence (P08173 whole entry, looked up): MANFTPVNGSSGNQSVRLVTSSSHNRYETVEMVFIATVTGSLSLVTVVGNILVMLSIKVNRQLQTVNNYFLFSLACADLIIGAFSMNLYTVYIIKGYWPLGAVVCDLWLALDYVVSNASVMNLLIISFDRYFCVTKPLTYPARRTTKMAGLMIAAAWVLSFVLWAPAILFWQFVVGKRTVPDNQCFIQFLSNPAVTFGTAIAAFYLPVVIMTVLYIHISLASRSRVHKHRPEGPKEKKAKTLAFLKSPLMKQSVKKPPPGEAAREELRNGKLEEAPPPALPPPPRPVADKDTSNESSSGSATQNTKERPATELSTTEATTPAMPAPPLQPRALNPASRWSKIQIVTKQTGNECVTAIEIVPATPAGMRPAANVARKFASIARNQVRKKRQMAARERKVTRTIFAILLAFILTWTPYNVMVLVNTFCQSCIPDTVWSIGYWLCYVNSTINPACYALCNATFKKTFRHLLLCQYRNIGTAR
CHRM5 antagonist: blocks acetylcholine activation of human M5 receptor. CHO-hM5 cells, Fluo-8 calcium fluorescence, ACh EC80. inhibition, % at 3 µM. 360,000 compounds, 0.59% hits. AID 624040;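 active means inhibition above a per-plate cutoff, the mean of that plate's test compounds plus 3 SD, cut at about 27% in these data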;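 further: 0% = acetylcholine EC80 with DMSO and 100% = DMSO without agonist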
M4 PAM: CHRM4 positive allosteric modulation | P08173 | CHO-K1 hM4/Gqi5, Fluo-8 calcium fluorescence, ACh EC20; 0% = ACh EC20, 100% = maximal ACh | 360,000 compounds, 0.4% hits | activation, % at 3 µM;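 active means activation above its plate's cutoff, the mean activation of sample wells plus 3 SD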
M4 ag: CHRM4 agonism in calcium assay; CHO-K1 hM4/Gqi5, Fluo-8 calcium fluorescence; vehicle 0%, full acetylcholine response 100%; activation, % at 3 µM; 360,000 compounds, 0.14% hits; AID 624127;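 active means activation above the run mean over all test wells plus 3 SD, cut at about 32% in these data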;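 further: peak over basal fluorescence ratio per well then scaled between controls; 0% = DMSO wells and 100% = acetylcholine at EC100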
M5 ag: CHRM5 agonism in calcium assay. activation, % at 3 µM. CHO-K1 hM5 cells, Fluo-8 calcium fluorescence; 0% DMSO wells, 100% maximal acetylcholine response. P08912. 360,000 compounds, 0.19% hits;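 active means activation above the run's mean over test compounds plus 3 SD, cut at about 23% in these data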;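 further: signal is peak over basal fluorescence ratio across the kinetic read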
Active calls of the source: *; ! = not confirmed by another sample. Compounds with a hit are over-represented: about 1.9% of the library has one in this group of screens.

SMILES | CHRM5 PAM | CHRM4 antagonist | CHRM5 antagonist | M4 PAM | M4 ag | M5 ag
O=C(CSc1nnc2c(n1)[nH]c1ccccc12)OCc1ccccc1 | 2 | -6 | 1 | 4 | 1 | 1
CCOc1cccc(/C=N/NC(=O)c2cc(C3CC3)[nH]n2)c1O | -2 | 6 | 1 | -1 | 3 | -3
Cc1cc(C(=O)CSc2nnc(CCC(N)=O)n2C)c(C)n1C1CC1 | 1 | -6 | 2 | -4 | 1 | 1
CCCCNc1c(-c2ccc(OC)c(SC(C)CC)c2)nc2ccc(C)cn12 (stereo not drawn) | -30 | 31*! | 14 | -4 | 16 | 1
Nn1c(SC/C=C/c2ccccc2)nnc1-c1cccnc1 | 3 | 28* | 2 | 7 | 1 | 0
Cc1cnc(C(=O)OCC(=O)N(Cc2ccccc2)C(C)(C)C)cn1 | 1 | -15 | -6 | -1 | 2 | 5
O=C1NC[C@H](Cc2ccccc2)N(CC2CCN(CCCCc3ccccc3)CC2)C1=O | -7 | 14 | 10 | -8 | 1 | 2
CC(C)C(O)(C#CCN1CCCCCC1)c1ccccc1 (stereo not drawn) | -20 | 54* | 60* | -23 | 2 | -9
COc1ccc(CNC(=O)CN2CCN(c3ccc(F)cc3)CC2)cc1 | 0 | -5 | 6 | 7 | 2 | -3
Cc1csc(-c2ccc3cc(Cl)cc(Cl)c3n2)n1 | 5 | -12 | -13 | 21* | 1 | 0
CCn1nccc1C(=O)NC1=C(C#N)CCC1 | 1 | 12 | 3 | -8 | 1 | 1
Cc1cccc(C(=O)Nc2ccc(C(=O)/C=C/c3cccnc3)cc2)c1 | -8 | -8 | 4 | -2 | 9 | 0
Cc1cc(C)n(-c2nc(NC(C)(C)C)nc(NC(C)(C)C)n2)n1 | -2 | 0 | 12 | -3 | 0 | -4
CC(C)(C)OC(=O)NCCCCCc1cn(CC(=O)NCCCCCCCCCCC(=O)N2CCN(C(=O)OC(C)(C)C)CC2)nn1 | -9 | 2 | 12 | 0 | 6 | 6
Cc1ccc(Nc2nc(-c3sc(N)nc3C)cs2)cc1 | 20* | 3 | -15 | -8 | -1 | 7
O=C1Nc2ccccc2N(C(=O)c2ccc3ccccc3c2)C1c1nc2ccccc2[nH]1 (stereo not drawn) | -1 | -12 | -4 | 7 | 2 | 1
Cc1c(N2C(=O)CSC2c2ccccc2)c(=O)n(-c2ccccc2)n1C (stereo not drawn) | 2 | 0 | 6 | 2 | 0 | -1
Cc1nc(C)c(-c2ccc(SCC(=O)Nc3ccc(C)c(Cl)c3)nn2)s1 | -1 | 9 | 1 | 0 | 4 | -2
CC(=O)Nc1ccc(NC(=O)CC(NC(=O)c2ccccc2)c2ccccc2)cc1 (stereo not drawn) | 1 | -20 | 0 | 13 | 0 | -1
CCOC(=O)c1c(C)[nH]c(C)c1C(=O)CSc1nc2ccccc2[nH]1 | -6 | 10 | 2 | -14 | 9 | 2
COc1ccc(-c2csc(C(C)(O)c3cccc(F)c3)n2)cc1 (stereo not drawn) | -11 | 37* | 8 | -11 | 4 | -1
O=C(CN1CCOCC1)N1c2ccccc2Sc2ccc(Cl)cc21 | -9 | 15 | 8 | -8 | 0 | -3
Cc1cc(C)c(C)c(S(=O)(=O)N2CCC(C(=O)N3CC(C)CC(C)C3)CC2)c1C (stereo not drawn) | -6 | -5 | 6 | 20* | 0 | -4
O=C1C=CC(=Nc2ccc(F)cc2)O1 | 22* | -21 | -11 | 9 | 2 | -2
O=C(CNS(=O)(=O)c1cccs1)N1CCN(c2ccccc2F)CC1 | 7 | -36 | -15 | 17* | 6 | -1
